An excerpt weighted towards active compounds, which were near 1.9% of everything screened.
CHRM5 agonist – human M5 muscarinic receptor agonists, primary screen, CHO-K1 cells, Fluo-8 calcium fluorescence; 360,000 tested, 0.19% active; activation, % at 3 µM; AID 624037, 2012; CHO-K1 hM5 cells; 0% DMSO wells, 100% maximal acetylcholine response;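 active = activation above the run's mean over test compounds plus 3 SD, cut at about 23% in these data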;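 also: signal is peak over basal fluorescence ratio across the kinetic read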
M4 PAM – human M4 muscarinic receptor positive allosteric modulators, primary screen, CHO-K1 cells, Fluo-8 calcium fluorescence; CHO-K1 hM4/Gqi5, ACh EC20; 0% = ACh EC20, 100% = maximal ACh; activation, % at 3 µM; 360,000 tested, 0.4% active; AID 624126, 2012;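 active = activation above its plate's cutoff, the mean activation of sample wells plus 3 SD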
Target sequence (P08173 whole entry, looked up): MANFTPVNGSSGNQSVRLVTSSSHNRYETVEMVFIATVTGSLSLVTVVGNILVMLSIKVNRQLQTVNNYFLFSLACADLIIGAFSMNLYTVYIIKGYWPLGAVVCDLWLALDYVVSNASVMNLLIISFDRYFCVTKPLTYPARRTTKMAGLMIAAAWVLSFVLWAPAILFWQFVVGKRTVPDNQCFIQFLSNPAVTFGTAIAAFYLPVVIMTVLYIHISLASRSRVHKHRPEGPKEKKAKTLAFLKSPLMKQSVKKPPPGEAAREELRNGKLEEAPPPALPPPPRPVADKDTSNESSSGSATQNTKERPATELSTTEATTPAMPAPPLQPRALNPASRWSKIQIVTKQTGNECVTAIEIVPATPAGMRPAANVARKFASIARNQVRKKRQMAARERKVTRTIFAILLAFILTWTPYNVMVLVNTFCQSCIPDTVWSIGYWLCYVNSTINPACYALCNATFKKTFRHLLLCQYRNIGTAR
CHRM5 antagonist – human M5 muscarinic receptor antagonists, primary screen, CHO cells, Fluo-8 calcium fluorescence; inhibition, % at 3 µM; CHO-hM5 cells, ACh EC80; AID 624040, 2012; 360,000 tested, 0.59% active; Muscarinic acetylcholine receptor M5 (Homo sapiens), P08912;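 active = inhibition above a per-plate cutoff, the mean of that plate's test compounds plus 3 SD, cut at about 27% in these data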;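 also: 0% = acetylcholine EC80 with DMSO and 100% = DMSO without agonist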
M4 ag – human M4 muscarinic receptor agonists, primary screen, CHO-K1 cells, Fluo-8 calcium fluorescence. Muscarinic acetylcholine receptor M4 (Homo sapiens), P08173. CHO-K1 hM4/Gqi5; vehicle 0%, full acetylcholine response 100%. activation, % at 3 µM. 360,000 tested, 0.14% active;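 active = activation above the run mean over all test wells plus 3 SD, cut at about 32% in these data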;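 also: peak over basal fluorescence ratio per well then scaled between controls; 0% = DMSO wells and 100% = acetylcholine at EC100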
CHRM4 antagonist – human M4 muscarinic receptor antagonists, primary screen, CHO cells, Fluo-8 calcium fluorescence. Muscarinic acetylcholine receptor M4 (Homo sapiens), P08173. AID 624125, 2012. inhibition, % at 3 µM. CHO-hM4 cells, ACh EC80. 360,000 tested, 0.73% active;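 active = inhibition above its plate's cutoff, the mean inhibition of sample wells plus 3 SD, cut at about 27% in these data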;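 also: 0% = acetylcholine EC80 with DMSO and 100% = DMSO without agonist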
CHRM5 PAM – human M5 muscarinic receptor positive allosteric modulators, primary screen, CHO-K1 cells, Fluo-8 calcium fluorescence; Muscarinic acetylcholine receptor M5 (Homo sapiens), P08912; CHO-K1 hM5, ACh EC20 PAM; 0% = ACh EC20, 100% = ACh EC100; activation, % at 3 µM; 360,000 tested, 0.3% active; AID 624038, 2012;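 active = activation above the run cutoff, the mean activation of all test compounds plus 3 SD, cut at about 18% in these data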
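Test system: CHO-K1 hM5 cells / Doses: single-point, 3 µM nominal / Times: Post-acetylcholine fluorescence recording 140 s / Technique: Fluo-8 calcium fluorescence / Measure: Max/basal fluorescence ratio as % of EC20–EC100 ACh window / Benchmarks: low control EC20 acetylcholine (0%), high control EC100 acetylcholine (100%) / Replicates: one well per compound, no replicates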
Numbers without * were called inactive.

SMILES	CHRM5 agonist	M4 PAM	CHRM5 antagonist	M4 ag	CHRM4 antagonist	CHRM5 PAM
CC(C)(C)c1ccc(C(=O)N2CCC2(C)C(=O)Nc2cccc3ncccc23)cc1 (stereo unspecified)	1	-4	-3	7	-7	1
O=C(Nc1cccc([N+](=O)[O-])c1)NN1CCCCCC1	6	-4	30*	14	11	-20
O=C(CCNC(=O)c1ccco1)NNC(=O)c1ccc(Br)cc1	-4	23*	-4	1	-7	5
Nc1ccccc1-c1nnc2n1CCCCC2	-5	0	17	0	-4	0
Cc1ccc(NC(=O)c2nc(S(=O)(=O)Cc3ccccc3C)ncc2Cl)cc1C	-5	-8	4	5	36*	0
C=CCN(c1ccccc1OC)S(=O)(=O)c1cccc(C(=O)OCC(=O)c2c(N)n(C)c(=O)n(C)c2=O)c1	-3	-13	27*	15	14	-34
Cc1cccc(/C=N/n2c(C)cc(C)c(C#N)c2=O)c1	-1	41*	-1	2	26	5
Cc1c(CCOC(=O)c2ccccc2)sc[n+]1Cc1ccccc1	-8	-41	95*	-1	64*	-22
COc1cc(/C=C2/NC(=O)NC2=O)cc(Br)c1OCc1ccc(C(=O)O)cc1	-1	13	8	1	-1	-1
N#CC1C(=O)c2ccccc2C1c1ccccc1 (stereo unspecified)	-8	-10	29*	5	59*	-39
O=C(COC(=O)CCS(=O)(=O)c1ccccc1)Nc1ccc(N2CCCCC2)cc1	1	23*	-10	4	-10	5
COc1cc(NC(=O)Nc2nnc([C@@H]3C[C@H](O)[C@@H](CO)O3)s2)cc(OC)c1OC	1	1	3	1	-1	-2
Fc1ccc2nc(C3CCCCN3Cc3nc(CC4CC4)no3)[nH]c2c1 (stereo unspecified)	3	9	9	6	-7	27*
Cc1ccccc1/C=N/NC(=O)Cn1nnc(N)n1	-1	12	-8	1	-7	7
CCC(c1nnc(SCC(=O)NCCc2ccc(OC)c(OC)c2)n1Cc1ccccc1)N(C)C (stereo unspecified)	0	-4	6	0	4	3
COc1ccc(-n2nc(C(=O)NCC(=O)NCCCN3CCC(C)CC3)c3ccccc3c2=O)cc1Cl	-4	-13	0	0	14	1
CCCCCCCCC[n+]1cccc2c3ccccc3ccc21	-4	-22	41*	3	70*	-20
Cc1ccc(C(C)C)c(OCC(=O)NNC(=O)Nc2ccccc2)c1	5	-7	6	3	6	0
CC(C)N1CC(COc2ccc(Cl)cc2Cl)OC1=O (stereo unspecified)	-1	-3	7	1	5	1
O=C(Oc1cccc(C(=S)N2CCOCC2)c1)c1ccc([N+](=O)[O-])cc1	0	1	13	3	-4	-2
CN(c1ccccc1)S(=O)(=O)c1ccc(NC(=O)c2ccccc2)cc1	-2	-8	9	4	5	-10
O=[N+]([O-])c1cc(Br)ccc1C[n+]1ccccc1	-5	5	-14	1	-20	8
Cc1ccc(NC(=S)NCCO)c(C)c1	-3	16*	-3	1	11	6
CCc1csc(CCNC(=O)C2CCC(=O)N(CCc3cccc(F)c3)C2)n1 (stereo unspecified)	4	-1	-1	2	-2	1
Cc1nnsc1C(=O)N1CCCC(C)(C(=O)NS(=O)(=O)C2CC2)C1 (stereo unspecified)	0	20*	-5	2	-13	-1
Cc1ccccc1NC(=O)Nc1nc(C(N)Cc2ccccc2)cs1 (stereo unspecified)	11	-7	4	36*	6	-4
